# Source: PubChem BioAssay (several laboratories)
# This is one part of a sample in which hits are shown more often than they occur.
# 697 NFkB inh = inhibitors of the PMA/ionomycin-induced NF-kB reporter in 697 B cells; 697 B-cell NF-kB luciferase reporter, 16 h; inhibition, % at 4 µM; 0.33% of 330,000 active; in the data active = inhibition above about 35%
# UPR CHOP act = apoptotic UPR (CHOP) activation; CHO-CHOP luciferase reporter, luminescence; percent of tunicamycin response over DMSO baseline; activation, % at 10 µM; 0.34% of 330,000 active;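 active = at 10 µM dose, activation of 40% or more, normalized to positive control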
#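 Assay system: CHO cells with stable CHOP pathway luciferase reporter; Buffer or medium: F12 plus 10% serum; Times: 16-18 h cell attachment, then 6 h compound exposure, 37 °C; Signal: luciferase luminescence; Read-out basis: percent activation relative to tunicamycin control; Control set: tunicamycin high control, DMSO low control.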
# Jurkat NFkB inh = inhibitors of the PMA/ionomycin-induced NF-kB reporter in Jurkat cells | PMA/ionomycin-induced NF-kB luciferase reporter, luminescence | AID 435003 | inhibition, % at 4 µM | 0.53% of 330,000 active; in the data active = inhibition above about 50%
# CHOP inh = blocks CHOP induction under ER stress; CHO-K1 CHOP-promoter luciferase, tunicamycin-induced, 15-18 h; inhibition, % at 10 µM; 3.8% of 220,000 active;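 active = compounds that reduced the stress-induced luciferase reporter signal by more than about 70% of percent inhibition, limit read from the data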
# UPR XBP1 act = adaptive UPR (XBP1) activation; activation, % at 20 µM; CHO-XBP1 luciferase reporter, IRE1-XBP1 UPR activation, luminescence; percent of tunicamycin response, DMSO as zero; 0.33% of 330,000 active;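 active = versus positive control, 20 µM dose yields 30% or more activation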
#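 Signal: luciferase luminescence; Assay system: CHO-XBP1 luciferase reporter cells; Amount: one thousand reporter cells per well; Dosing: 20 µM single concentration, DMSO 1%; Benchmarks: high control tunicamycin 10 µg/mL final, low control DMSO vehicle only; Schedule: 6 h compound exposure at 37 °C, 5% CO2; Evaluation: percent activation relative to tunicamycin reference.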
# CHOP confirm = confirmation of CHOP induction inhibitors; 45% of 2,100 active; inhibition, % at 10 µM; CHO-CHOP promoter luciferase reporter, tunicamycin-induced, luminescence; shares compounds with CHOP inh;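 active = mean of three repeat readings of reporter signal inhibition above a set limit, cut at about 70% in these data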
# Numbers stand for hits; n = inactive; x = not tested or not shown.
SMILES,697 NFkB inh,UPR CHOP act,Jurkat NFkB inh,CHOP inh,UPR XBP1 act,CHOP confirm
c1ccc2c(c1)ncn2-c1ccc(-c2ccnc(-c3ccncc3)n2)cc1,n,n,n,99,n,n
O=C(NNc1ccccc1Br)C(O)(c1cccc(C(F)(F)F)c1)c1cccc(C(F)(F)F)c1,n,n,n,103,n,118
Cc1ccc(CNC(=O)CNC(=O)[C@@H]2Cc3ccccc3CN2)cc1,n,n,n,x,n,x
COc1ccc(C2C(C#N)=C(N)OC(C(C)(C)C)=C2C#N)cc1OC (centres undefined),n,n,n,n,n,x
O=C1c2cccc3c([N+](=O)[O-])ccc(c23)C(=O)N1c1nccs1,n,n,n,110,n,n
O=C(N/N=C/c1ccc(Br)s1)Nc1ccccc1,n,n,n,97,n,n
CCOc1ccccc1N(C)C(=O)Cn1ncc2c([nH]c3ccc(C)cc32)c1=O,n,n,n,x,n,x
COc1ccc(NCC(=O)N/N=C(\C)c2cc3ccccc3o2)cc1,n,n,n,n,n,x
Cc1nn(-c2ccccc2)c(/N=C/c2ccc(O)cc2)c1-c1ccccc1,n,n,n,104,n,n
CCOC(=O)CSc1c(-c2cccs2)[nH]c2ccccc12,n,n,n,n,n,x
CC(C)(C)c1ccc(OCCn2nc(C(=O)O)c3ccccc3c2=O)cc1,n,n,n,x,n,x
Cc1ccc(NC(=O)c2ccc(Cn3cc([N+](=O)[O-])cn3)cc2)c(C)c1,n,n,n,n,n,x
CCCNC(=O)COC(=O)c1ccc(OCC(=O)Nc2ccccc2OC)c(OC)c1,n,n,n,n,n,x
CCn1cc(CN(C)C(=O)/C=C/c2ccc([N+](=O)[O-])cc2)c(C)n1,n,n,n,96,n,n
Cn1cccc1/C=C1\SC(=O)N(CC(=O)Nc2ccc(Cl)cc2)C1=O,n,n,n,101,n,n
CCc1ccc(OCC(=O)NC(=S)Nc2ccc(F)cc2)c(Br)c1,n,n,n,n,n,x
Cc1ccc(C(=O)NCC(=O)NCCc2ccc(S(N)(=O)=O)cc2)s1,n,n,n,n,n,x
NCCCNC(=O)c1cc2ccccc2[nH]1,n,n,n,107,n,n
CCCOc1cc(C)c(S(=O)(=O)N2CCOCC2)cc1C,n,n,n,n,n,x
CCOc1ccc(-c2nnn(CC(=O)Nc3cc(OC)ccc3OC)n2)cc1OCC,n,n,n,n,n,x
COc1ccc(NC(=O)/C=N/O)cc1,n,n,n,n,n,x
Cc1cc(C)n(-c2nc(Nc3ccccc3C(F)(F)F)nc(-n3nc(C)cc3C)n2)n1,n,n,n,105,n,122
Cc1ccc(-c2cc(-c3ccc(Cl)cc3)c(C#N)c(N)n2)o1,n,n,n,98,n,n
Oc1ccc(Cl)cc1-c1cc(-c2ccccc2)n[nH]1,n,n,n,105,n,82
Cc1ccc(NC(=O)c2ccc(Nc3c([N+](=O)[O-])cc([N+](=O)[O-])cc3[N+](=O)[O-])cc2)cc1,n,n,n,104,n,108
SMILES,697 NFkB inh,UPR CHOP act,Jurkat NFkB inh,CHOP inh,UPR XBP1 act,CHOP confirm
CC1=NNC(=O)/C1=C\c1cn(-c2ccccc2)nc1-c1ccc(F)cc1,x,x,x,106,x,119
Cc1ccc(S(=O)(=O)/N=C2/C=C(Sc3ncn[nH]3)C(=O)c3ccccc32)c(C)c1,x,x,x,109,x,n
O=C(CNC(=O)c1ccccc1C(F)(F)F)N/N=C/c1cccs1,n,n,n,x,n,x
Cc1ccc(S(=O)(=O)NCc2ccccc2)cc1C(=O)NCCc1ccc(S(N)(=O)=O)cc1,n,n,n,x,n,x
CNC(=O)/C(C#N)=C/c1ccc(-c2ccc(Cl)cc2)o1,n,n,n,97,n,n
Cc1ccc(NC(=O)C2CCN(S(=O)(=O)c3ccc(N4CCCC4=O)cc3)CC2)cc1Cl,n,n,n,x,n,x
CCOC(=O)c1cnc2c(C)c(C)ccc2c1Nc1ccc(S(=O)(=O)Nc2ncccn2)cc1,n,n,n,n,n,x
CCCc1cc(-c2nc(N)ncc2-c2ccc3c(c2)OCCCO3)c(O)cc1OC,n,n,n,106,n,122
Cc1ccnc(NC(=O)CNC(=O)c2sc3ccccc3c2Cl)c1,n,n,n,x,n,x
